Laboratory results from ChEMBL document CHEMBL1806443, “Novel imidazo[4,5-b]pyridine and triaza-benzo[c]fluorene derivatives: synthesis, antiproliferative activity and DNA binding studies” (Eur J Med Chem, 2011).

Assays:
SW-620 [1] = assay: Cell cycle arrest in human SW620 cells assessed as accumulation at subG1 phase at 5 uM after 24 hrs by propidium iodide staining based flow cytometeric analysis (reference value: 18 +/- 1%); type: functional
Procedure, shortened: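 Cells seeded at 3 × 10^4 per well and treated 24 h later with 1, 5 or 10 µM for 24 and 48 h. Adherent and floating cells were pooled, washed in PBS and fixed in 70% ethanol. They were then stained with propidium iodide 10 µg/mL plus RNase A 0.2 µg/mL. Flow cytometry counted 10000 events; each point was run in triplicate; significance was taken at p < 0.05.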

MIA PaCa-2 [2] = assay: Cell cycle arrest in human MIAPaCa2 cells assessed as accumulation at G2/M phase at 1 uM after 48 hrs by propidium iodide staining based flow cytometeric analysis (reference value: 14.3 +/- 1.8%); type: functional
MIA PaCa-2 [3] = assay: Cell cycle arrest in human MIAPaCa2 cells assessed as accumulation at S phase at 1 uM after 48 hrs by propidium iodide staining based flow cytometeric analysis (reference value: 20.5 +/- 0.2%); type: functional
SW-620 [4] = assay: Cell cycle arrest in human SW620 cells assessed as accumulation at S phase at 5 uM after 24 hrs by propidium iodide staining based flow cytometeric analysis (reference value: 48.4 +/- 1.4%); type: functional
MIA PaCa-2 [5] = assay: Cell cycle arrest in human MIAPaCa2 cells assessed as accumulation at G1 phase at 5 uM after 24 hrs by propidium iodide staining based flow cytometeric analysis (reference value: 51.2 +/- 2.7%); type: functional
WI-38 = assay: Antiproliferative activity against human WI38 cells after 72 hrs by MTT assay; type: cell-based; conditions: Homo sapiens, WI-38, 72 h
Procedure, shortened: (§1)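 Monolayer cells in DMEM with 10% FBS, 2 mM L-glutamine, penicillin and streptomycin at 37 °C, 5% CO2. Seeded at 3000-6000 cells/well by doubling time on day 0. Five 10-fold dilutions (0.01–100 µM) were added and incubated 72 h. MTT read-out, converted to percentage growth. IC50 by linear regression between bracketing concentrations. Quadruplicate points, three independent experiments, ANOVA/Tukey p<0.05.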

HEp-2 = assay: Antiproliferative activity against human Hep2 cells after 72 hrs by MTT assay; type: functional, cell-based; conditions: Homo sapiens, HEp-2, 72 h; procedure, shortened: as §1
Nucleic Acid = assay: Binding affinity to calf thymus DNA assessed as change in melting temperature at compound to polynucleotide ratio of 0.2 by UV-VIS spectroscopic analysis; type: nucleic-acid assay; conditions: Bos taurus
Procedure, shortened: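 ct-DNA alone or with compound at set r = [compound]/[polynucleotide], in cacodylate buffer pH 7.0, I = 0.05 mol dm^-3. Absorbance at 260 nm followed against temperature, ligand absorbance subtracted, curves normalized. Tm is the transition midpoint, from the first-derivative maximum or by tangent method. ΔTm = Tm(complex) − Tm(free DNA), mean of ≥2 runs, error ±0.5 °C.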

In the case of `Cl.c1cnc2nc3ccc4ccc(C5=NCCN5)cc4n3c2c1`, the Activity (SW-620 [1]) is reported as 24.4%, the Activity (MIA PaCa-2 [2]) is reported as 23% and the Activity (MIA PaCa-2 [3]) is reported as 34.6%. The Activity (SW-620 [4]) was 11.8%, the Activity (MIA PaCa-2 [5]) was 22.4% and the IC50 (WI-38) was 1770 nM. The IC50 (HEp-2) was 270 nM and the ΔTm (Nucleic Acid) was 5.1 °C.
